# Bioassay records: PubChem, Sanford-Burnham Center for Chemical Genomics
# Shown are actives, neighbours in structure and some others; about 1.9% of the full set was active somewhere.
# Scp1 inh = Scp-1 (human) phosphatase inhibition. actives 0.88% (n = 340,000). Q9GZU7. inhibition, % at 20 µM. Recombinant Scp1, phosphopeptide, malachite green phosphate absorbance. AID 493091;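 active means inhibition above about 50% at 20 µM, limit read from the data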
#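 assay system = SCP-1 phosphatase catalytic domain, residues 76-261 | buffer or medium = 50 mM Tris acetate pH 5.5, 0.005% Tween-20, 10 mM MgCl2 | incubation = enzyme reaction 45 min at room temperature, colour 5 min, stabilisation 30 min | signal = Phosphate-binding colour reagent, absorbance read at 630 nm | measure = % inhibition at 20 µM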
# SUMO1-SIM PPI = alters human SUMO1 binding to SIM partners. actives 0.33% (n = 360,000). inhibition, % at 20 µM. P63165. SUMO1 binding to a labelled peptide, TR-FRET, 1 h. AID 602429; in the data active means inhibition above about 37%
# Target sequence (P63165 whole entry, looked up): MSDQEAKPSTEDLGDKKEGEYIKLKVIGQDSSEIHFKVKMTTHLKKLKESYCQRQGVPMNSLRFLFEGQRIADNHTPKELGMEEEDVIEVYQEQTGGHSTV
# STEP inh = inhibitors of human striatal-enriched phosphatase STEP; P54829; recombinant STEP, OMFP fluorogenic substrate, fluorescence; inhibition, % at 20 µM; actives 0.25% (n = 360,000); AID 588621;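 active means inhibition at 20 µM, scaled per plate between control wells, above about 37%, limit read from the data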
#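 System: STEP (striatal-enriched tyrosine phosphatase) enzyme, cell-free; medium: Bis-Tris pH 6.0 buffer with DTT, detergent; dosing: 20 µM, 1% DMSO; times: reaction 20 min, ambient temperature; detection: fluorescence, 480/540 nm; read-out basis: normalized % inhibition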
# FAS TE block = blocks the thioesterase domain of human fatty acid synthase. inhibition, % at 15 µM. recombinant FAS-TE, OMFH fluorogenic substrate, fluorescence endpoint. P49327. AID 602261. actives 0.67% (n = 360,000);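 active means compounds whose normalised, plate-corrected inhibition of enzyme fluorescence in the single-dose primary screen is 50% or more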
# LMPTP block = LMPTP (human) inhibition. P24666. recombinant LMPTP-A, OMFP fluorogenic substrate, fluorescence intensity. inhibition, % at 20 µM. actives 0.22% (n = 360,000);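 active means compounds that cut the enzyme signal by at least half of the control window in the single-dose screen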
# Target sequence (P24666 whole entry, looked up): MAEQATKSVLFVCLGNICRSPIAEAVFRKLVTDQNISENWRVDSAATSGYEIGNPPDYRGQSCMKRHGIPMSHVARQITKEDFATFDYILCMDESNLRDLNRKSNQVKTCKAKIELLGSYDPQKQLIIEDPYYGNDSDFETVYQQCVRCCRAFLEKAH
#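 test system = LMPTP-A | amount = 0.625 nM LMPTP-A final | reagent = fluorogenic phosphatase substrate OMFP at 400 µM final | incubation = 50 min at room temperature | benchmarks = no-enzyme low control, uninhibited high control | medium = Bis-Tris pH 6.0, DTT, detergent | signal = fluorescence intensity of OMFP turnover product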
# A number is an active result; . = inactive; / = no result given.
SMILES,Scp1 inh,SUMO1-SIM PPI,STEP inh,FAS TE block,LMPTP block
O=C1O[C@@H]([C@H](O)CO)C(O)=C1O,.,.,.,.,.
NC(=O)c1c(N)[nH]c(C(=O)c2ccccc2)c1-c1ccccc1Br,/,.,/,.,.
Cc1ccc(S(=O)(=O)CCC(=O)OCC(=O)NC(C)c2ccccc2)cc1 (configuration not stated),.,.,.,.,.
COc1ccc(NC(=O)C2CC(=O)N(c3ccccc3F)C2)cc1S(=O)(=O)N1CCCCC1 (configuration not stated),/,.,.,.,.
Cc1cc(NS(=O)(=O)c2ccc(NC(=O)CCCOc3cccc(C)c3C)cc2)no1,.,.,.,.,.
C/C(=N\NC(=O)c1cc(O)ccc1O)c1cccc(NC(=O)c2ccc(Cl)cc2)c1,.,43.8,.,.,.
O=c1cc2c(nn1Cc1ccccc1)-c1ccccc1CC2,.,.,.,.,.
O=C(O)c1c2c(nc3ccccc13)/C(=C/c1ccc(O)cc1)CC2,62,.,41,.,.
Cc1nc(NC(=O)c2ccccc2)sc1-c1csc(Nc2ccc(C(=O)O)cc2)n1,80.5,91.8,.,.,.
Cc1ccc(Cl)cc1Nc1nc(-c2sc(NC(=O)C(C)(C)C)nc2C)cs1,.,104.3,.,.,.
Cc1cc(=O)oc2cc(OCC(=O)c3ccc4c(c3)NC(=O)CO4)ccc12,.,42,.,.,.
O=C(O)c1ccc(-n2cccc2/C=N\NC(=O)c2cc3cc(Br)ccc3o2)cc1,80,84,.,.,.
COc1ccc(CCn2c(=N)c(C(=O)NCc3ccco3)cc3c(=O)n4ccccc4nc32)cc1OC,.,50.8,.,.,.
CCCCN1C(=O)/C(=C/C=C2\Oc3ccccc3N2CC)SC1=S,.,.,.,.,.
Cc1ccc(S(=O)(=O)N/N=C\c2ccc(C)o2)cc1,.,.,.,.,.
CCc1nc2c(OCCC3CCCCC3)cccn2c1N(C)C(=O)c1ccc(OC)cc1,/,.,.,.,.
CCCn1c(N)c(N(CCOC)C(=O)c2cc(Cl)nc3ccccc23)c(=O)[nH]c1=O,.,.,.,.,.
COc1ccccc1NC(=O)c1cc(-c2ccc(OC)c(OC)c2)nc2ccccc12,.,.,.,.,.
O=C(NC1CCCC1)c1nc(-c2ccco2)oc1-c1ccccc1,/,.,/,/,.
CCC(=O)N(C)C[C@H]1Oc2ncc(C#Cc3ccncc3)cc2C(=O)N([C@@H](C)CO)C[C@@H]1C,/,.,.,.,.
CC(C)CCNC(=O)CN(CC1CCCO1)C(=O)CCC(=O)Nc1nccs1 (configuration not stated),.,.,.,.,.
O=C(N/N=C1\C(=O)c2cccc3cccc1c23)c1ccc(O)cc1,.,41,.,.,.
O=C(NCCN1CCCC1=O)C1CCC(=O)N(CCc2cccc(F)c2)C1 (configuration not stated),.,44,.,.,.
O=C(N=Nc1c(O)[nH]c2ccccc12)c1cc(-c2cccs2)[nH]n1,.,59.9,.,.,.
S=c1[nH]nc2ccc3ccccc3n12,/,.,.,.,71
SMILES,Scp1 inh,SUMO1-SIM PPI,STEP inh,FAS TE block,LMPTP block
O=C(O)c1cc2c(s1)-c1ccccc1CC2,.,.,.,.,.
CC(C)Nc1nc(NCCN2CCCC2)c2sc(-c3ccccc3)cc2n1,/,.,.,.,52
Cc1cc(C(=O)N/N=C/c2ccc(O)c(O)c2O)c(C)n1-c1ccccc1,.,.,.,.,55.9
Cc1ccc(NC(=S)NN(C)c2nc(C)cnc2C)cc1,.,39.9,.,.,.
Cc1ccc(Cn2c(=N)c(C(=O)NCc3ccco3)cc3c(=O)n4ccccc4nc32)cc1,.,.,.,.,58.7
COc1cc(/C=C/C(=O)O)cc(S(=O)(=O)N(CC(C)C)CC(C)C)c1OC,.,.,.,.,.
COc1ccccc1C(=O)NCCNc1ccc([N+](=O)[O-])cc1Cl,.,.,.,.,.
CCCCNC(=O)c1nc(C2CCN(S(=O)(=O)c3ccc(S(C)(=O)=O)cc3)CC2)oc1-c1ccccc1,/,.,/,/,.
COc1ccc(Cl)cc1C(=O)Nc1cccc(-c2ccc3nncn3n2)c1,.,47,61,.,.
